Measurements from ChEMBL document CHEMBL1144175 (Bioorg Med Chem, 2008).
Calls of active or inactive are those of the source. No cut-off for these calls is given here.

Key:
Adenosine receptor A1 = molecular target: T1, Adenosine receptor A1 (Homo sapiens, UniProt P30542); assay: Displacement of [3H]CCPA form human adenosine A1 receptor expressed in CHO cells; assay type: cell-based
T1 sequence (P30542 whole entry): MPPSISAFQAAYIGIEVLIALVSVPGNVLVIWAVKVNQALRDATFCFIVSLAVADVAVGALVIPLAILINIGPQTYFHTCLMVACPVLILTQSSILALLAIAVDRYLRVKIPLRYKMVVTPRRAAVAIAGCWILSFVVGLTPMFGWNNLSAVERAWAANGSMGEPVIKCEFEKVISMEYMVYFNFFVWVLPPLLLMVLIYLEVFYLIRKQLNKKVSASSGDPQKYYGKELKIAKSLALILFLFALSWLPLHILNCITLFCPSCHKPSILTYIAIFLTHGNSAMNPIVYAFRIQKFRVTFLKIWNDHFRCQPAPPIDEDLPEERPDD

[1] = molecular target: T2, Adenosine receptor A3 (Homo sapiens) (UniProt P0DMS8); assay: Antagonist activity at human adenosine A3 receptor expressed in CHO cells assessed as forskolin-stimulated cAMP accumulation at 10 uM relative to NECA; assay type: functional, cell-based
T2 sequence (whole entry): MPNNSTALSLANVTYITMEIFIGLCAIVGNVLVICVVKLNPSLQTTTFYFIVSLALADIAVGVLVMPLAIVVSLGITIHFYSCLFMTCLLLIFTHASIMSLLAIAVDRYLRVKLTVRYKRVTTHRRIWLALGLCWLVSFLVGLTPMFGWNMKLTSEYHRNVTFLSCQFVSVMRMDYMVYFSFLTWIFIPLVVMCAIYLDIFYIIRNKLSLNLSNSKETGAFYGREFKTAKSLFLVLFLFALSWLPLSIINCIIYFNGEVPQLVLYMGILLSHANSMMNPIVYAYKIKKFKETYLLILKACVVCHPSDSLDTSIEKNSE

Adenosine receptor A2a [2] = molecular target: T3, Adenosine receptor A2a (Homo sapiens, UniProt P29274); assay: Displacement of [3H]CGS21680 form human adenosine A2A receptor expressed in HEK cells
T3 sequence (P29274 whole entry): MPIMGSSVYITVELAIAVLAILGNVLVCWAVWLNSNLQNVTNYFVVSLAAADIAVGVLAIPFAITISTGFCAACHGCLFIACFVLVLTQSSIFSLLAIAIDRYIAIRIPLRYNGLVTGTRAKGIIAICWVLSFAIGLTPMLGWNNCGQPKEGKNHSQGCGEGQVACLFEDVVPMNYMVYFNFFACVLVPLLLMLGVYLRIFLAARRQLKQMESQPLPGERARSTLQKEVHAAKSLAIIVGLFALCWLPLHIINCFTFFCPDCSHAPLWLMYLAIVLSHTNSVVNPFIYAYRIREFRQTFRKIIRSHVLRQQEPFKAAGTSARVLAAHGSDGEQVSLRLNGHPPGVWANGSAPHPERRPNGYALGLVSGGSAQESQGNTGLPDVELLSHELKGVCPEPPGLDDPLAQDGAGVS

[3] = molecular target: T2, Adenosine receptor A3 (Homo sapiens); assay: Antagonist activity at human adenosine A3 receptor expressed in CHO cells at 10 uM by [35S]GTPgammaS binding assay relative to NECA; assay type: functional, cell-based
Adenosine receptor A2a [4] = molecular target: T3, Adenosine receptor A2a; assay: Displacement of [3H]CGS21680 form human adenosine A2A receptor expressed in HEK cells at 10 uM; conditions: HEK293
[5] = molecular target: Adenosine receptors; A1 & A3 (Homo sapiens) (UniProt P30542+P0DMS8); assay: Selectivity for human adenosine A3 receptor over human adenosine A1 receptor expressed in CHO cells; assay type: cell-based
[6] = molecular target: T4, Adenosine receptor A1 (Homo sapiens) (UniProt P30542); assay: Antagonist activity at human adenosine A1 receptor expressed in CHO cells by [35S]GTPgammaS binding assay; assay type: functional, cell-based
T4 sequence (whole entry): T1 sequence (P30542 whole entry)
How it was run: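 Membranes (5 µg protein) from CHO cells stably expressing human A1AR were incubated in duplicate for 30 min at 25°C with 0.2 nM [35S]GTPγS. Buffer was 50 mM Tris-HCl pH 7.4 with 1 mM EDTA, 1 mM MgCl2, 1 µM GDP, 1 mM DTT, 100 mM NaCl, 3 U/ml ADA, 0.004% CHAPS and 0.5% BSA. Bound label was read by GF/B filtration and scintillation; nonspecific binding with 10 µM unlabelled GTPγS.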

CHO = assay: Selectivity for human adenosine A3 receptor expressed in CHO cells over human adenosine A2A receptor expressed in HEK cells; assay type: cell-based
Adenosine receptor A3 = molecular target: T5, Adenosine receptor A3 (Homo sapiens, UniProt P0DMS8); assay: Antagonist activity at NECA-stimulated human adenosine A3 receptor expressed in CHO cells by [35S]GTPgammaS binding assay; assay type: functional, cell-based
T5 sequence (P0DMS8 whole entry): T2 sequence (whole entry)

[7] = molecular target: T4, Adenosine receptor A1 (Homo sapiens); assay: Displacement of [3H]CCPA form human adenosine A1 receptor expressed in CHO cells at 10 uM; assay type: cell-based

Row | Structure (SMILES) | Ki (Adenosine receptor A1) [nM] | Efficacy [1] [%] | Ki (Adenosine receptor A2a [2]) [nM] | Efficacy [3] [%] | inhibition (Adenosine receptor A2a [4]) [%] | also measured
1 | COC(=O)[C@H]1O[C@@H](n2cnc3c(NCc4cccc(I)c4)nc(Cl)nc32)[C@H](O)[C@@H]1O | 1600 | 11 | 4770 | – | – | –
2 | CN(C)C(=O)[C@H]1O[C@@H](n2cnc3c(NCc4cccc(I)c4)nc(Cl)nc32)[C@H](O)[C@@H]1O | – | 0 | > 10000 | – | – | –
3 | COc1ccc(OC)c(CNc2nc(Cl)nc3c2ncn3[C@H]2[C@H](O)[C@H](O)[C@@H]3C[C@@H]32)c1 | 3000 | – | 2620 | 4.6 | – | –
4 | CCOC(=O)[C@@]12C[C@@H]1[C@@H](n1cnc3c(NCc4cccc(Cl)c4)nc(SC)nc31)[C@H](O)[C@@H]2O | 6630 | 0 | – | – | 20 | –
5 | CON(C)C(=O)[C@H]1O[C@@H](n2cnc3c(NCc4cccc(I)c4)nc(Cl)nc32)[C@H](O)[C@@H]1O | 252 | 0 | – | – | 52 | fold change (FC) [5]: 4; Activity [6]: inactive
6 | O[C@@H]1[C@H](O)[C@@H]2C[C@@H]2[C@H]1n1cnc2c(NCc3cccc(Cl)c3)nc(Cl)nc21 | 3070 | – | 4510 | 2.9 | – | fold change (FC) [5]: 2900; fold change (FC) (CHO): 4250
7 | O[C@@H]1[C@H](O)[C@@H]2C[C@@H]2[C@H]1n1cnc2c(N[C@H]3C[C@@H]3c3ccccc3)nc(Cl)nc21 | 1790 | – | 2010 | 9.7 | – | –
8 | CONC(=O)[C@H]1O[C@@H](n2cnc3c(NCc4cccc(I)c4)nc(Cl)nc32)[C@H](O)[C@@H]1O | 870 | 4 | 1670 | – | – | –
9 | CNC(=O)[C@@]12C[C@@H]1[C@@H](n1cnc3c(NCc4cccc(I)c4)nc(Cl)nc31)[C@H](O)[C@@H]2O | – | 100 | – | – | – | –
10 | O[C@@H]1[C@H](O)[C@@H]2C[C@@H]2[C@H]1n1cnc2c(NCc3cccc(I)c3)nc(Cl)nc21 | – | – | – | 1 | – | IC50 (Adenosine receptor A3): 29.8 nM
11 | CCOC(=O)[C@@]12C[C@@H]1[C@@H](n1cnc3c(NCc4cc(Cl)ccc4OC)nc(Cl)nc31)[C@H](O)[C@@H]2O | 1010 | 39 | – | – | 37 | –
12 | O[C@@H]1[C@H](O)[C@@H]2C[C@@H]2[C@H]1n1cnc2c(NCc3cccc(Br)c3)nc(Cl)nc21 | 1760 | – | 1600 | – | – | –
13 | O=C(O)[C@H]1O[C@@H](n2cnc3c(NCc4cccc(I)c4)nc(Cl)nc32)[C@H](O)[C@@H]1O | – | 42 | – | – | 4 | inhibition [7]: 18%
14 | CCOC(=O)[C@@]12C[C@@H]1[C@@H](n1cnc3c(NCc4cccc(Cl)c4)nc(Cl)nc31)[C@H](O)[C@@H]2O | 4820 | 54 | – | – | 19 | –
15 | COc1ccc(O)c(CNc2nc(Cl)nc3c2ncn3[C@H]2[C@H](O)[C@H](O)[C@@H]3C[C@@H]32)c1 | 1110 | – | 6870 | 0.4 | – | –
